Reference: the EternaBench riboswitch data

Test system: MS2 coat protein
Assay: apparent Kd, MS2 coat protein; higher = weaker binding; RNA-MaP array; FMN 200 µM where present
Summary of the method: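 SNAP-549-labelled MS2 coat protein, doubled from 0.7 or 1.5 nM to 3 µM, was titrated over designs transcribed by stalled E. coli RNA polymerase on Illumina sequencing-chip clusters. Titrations were run without and then with constant ligand in 100 mM Tris-HCl pH 7.5, 80 mM KCl, 4 mM MgCl2, BSA, DTT, yeast tRNA and Tween-20. The apparent Kd is the median of filtered per-cluster fits to green signal normalised to red-channel RNA signal and control-cluster median Fmax.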

[1] = designed as: ON switch for flavin mononucleotide, no ligand
[2] = ligand present: flavin mononucleotide, designed as: ON switch for flavin mononucleotide
[3] = designed as: OFF switch for flavin mononucleotide, no ligand
[4] = ligand present: flavin mononucleotide, designed as: OFF switch for flavin mononucleotide

Sequence	apparent Kd [1] [nM]	apparent Kd [2] [nM]	apparent Kd [3] [nM]	apparent Kd [4] [nM]
UGGUACUAGGGAGGAUAUGGGAAGAUACAUGAGGAUCACCCAUGUUUAAGAAUGCCGAGAGGCAAGUAGAAGGCCCUAGUACCU	781	97.5	–	–
UGAGCGACCACAGGAUAUACUUGGUAAGACCGAGUAGAAGGGUGGAAGAGCGUGCAGUGACAUGAGGAUCACCCAUGUGGUUGU	215	77.5	–	–
GCCGAAAGUGUGAGGAUAUACCUAUGGAUACAUAGGUAGAAGGCACAUGAGGAUCACCCAUGUGUUUCAACGGC	–	–	19.3	71.6
ACCAUUUACUAAUCCUCUAUACAUGAGGAUCACCCAUGUUUUGAGGAUAUCAGCGUGAAACACGCUGAGAAGGCAAAACAUUCG	–	–	73.5	104
AGUAUGCACGCAGGAUAUACAUGAGGAUCACCCAUGUGGAACAGUGUAGUAUUAGUUGAUCCUCAGUAGAAGGGCGGUCGAAAU	–	–	82.5	55.6
GGAGAGUCAGGAUAUACAUGAGGAUCACCCAUGUUGGAAAGUGGAGGGACGGGAGUCCGUAGAAGGGACGAGAG	–	–	34.4	27.7
AAACACGGACAUGAGGAUCACCCAUGUGGCGAAAGCCUUGGGAGAAGGAUAAAUAUAUAAUAAAAUUAGGAUAUUCAUACCGUG	306	104	–	–
GUAGAGUAAGGAUAUCGAGAAUAGGAUAGAAUGGAUAGAAUCGAGAAGGUACAUGAGGAUCACCCAUGUAAUGU	–	–	20.3	18.6
UCCUUCUGUUGAGGAUAUGUAAGACAGCGACUGCUAUUGCGGCACGCUGAUACAGAAGGCAACAUGAGGAUCACCCAUGUUCAA	–	–	22.9	199
AGAUAUGAUGCAGGAUAUCUAUCUUGAAUGAGGAGAGAAGGGCAAGCAGAGACAUAAGCCUUAUUACAUGAGGAUCACCCAUGU	–	–	10.2	7.9
CACAUUUUAACAGGAUAUGUAAGGUUGUUUAUUAUUGCAUUUACAAUUAUUACAGAAGGGUUAUACAUGAGGAUCACCCAUGUG	15.3	15.5	–	–
GGAUGACAAAGUCAUCCAAAUCGAACAUGAGGAUCACCCAUGUAGGAUAUGCAACUCAAAGAGUUGCAGAAGGACAUGUGCUUU	–	–	40.9	172
GUAGAGUAAGGAUAUGGUGAAUAGGAUAGAAUGGUUAGAAAUCAGAAGGUACAUGAGGAUCACCCAUGUAAUGU	–	–	23	22.4
UGUGUGUGUGCAGGAUAUUUAAGAAGAACAUGAGGAUCACCCAUGUGAGGAUCACCCAUGUAAAAGGAGAAGGGCAGUGUGUGU	–	–	754	728
GAAUUAUUACAGAAGGUGUUUUACAUGAGGAUCACCCAUGUUUUAUUGUUUAAAUUUGAUAUUUACAAGGAUAUGUACUAAUCU	32.1	24.3	–	–
AGCGAGAUAGGCGAGGAUAUGCUUUUUUGCACAUGAGGAUCACCCAUGUCUUUGUUUUUUGUUUUGCAGAAGGCGCAUUCUCUUU	18.9	41.2	–	–
UCGUAUAAGGGCAUUACACAUGAGGAUCACCCAUGUACGUUAGAGGAUAUGCAUUCCAGUCGAACGUAGAAGGUUAGAGAAGGG	–	–	307	268
AAGUGUGCCUAGGAUAUGUUCGGCCAAGGUCAUACAGAAGGAGGCACAUGAGGAUCACCCAUGUAGUGUCCUAC	–	–	73.2	43.1
GGGUGGCGUACAGGAUAUGUGGUACAUGAGGAUCACCCAUGUGCAUAUGAUGUUCGUGUGUCAUCAUAGAAGGGUACGUCGCUA	91.2	59.2	–	–
UUGGACGUCGUAGGAUAUGUAGGAUAUUCCUACAUGAGGAUCACCCAUGUUGACCUGGAAGAAGGACAGAAGGACGAUGUCCAU	64.2	4.64	–	–
GGGUACAUCGGAGGAUAUCAUGUAAAUACAUGAGGAUCACCCAUGUCGAUGGCGACAUCGGAGAUUGAGAAGGCCGAUGUACCG	448	12.3	–	–
GGUGCGUUUGUGAGGAUAUGCUGGUCCUUGGAUCAGCAGAAGGCACAUGAGGAUCACCCAUGUGGUGUCCGUCC	–	–	222	117
UUUACGAAAGUCGAACGAUGUAGCAGAAGGACAUGAGGAUCACCCAUGUCAGCUGUAACAGCCAUGUAGGAUAUGCUACAUUUU	–	–	5.37	6.12
UUAAGCAAGGAGAAGGCCCAGGUGGGCCAUCACAUGAGGAUCACCCAUGUGGGAGGAUAUCCGGGCCCACGCUUAUCCGCGGGC	–	–	7.6	12.6
UGGUACAUGGGAGGAUAUCCUCAAGAGACAUGAGGAUCACCCAUGUAUUAUAAGCCGAAAGGCAUGGAGAAGGCCCAUGUACCU	75.4	19.5	–	–
UCAUAUAUACAAGGAUAUCAAUUAUUUACACAUCCUACAUGAGGAUCACCCAUGUUUUAAUAUAUUGAGAAGGUGUAAUGUCGG	24.9	31.9	–	–
GGUGUGCAGCAGGAUAUCCAUCCGCGGUAUGGUGGAGAAGGGCUGACAUGAGGAUCACCCAUGUGCGUCCUAGG	–	–	40.3	133
CGUGACGACAUAGGAUAUUGAUACAUGAGGAUCACCCAUGUCACCCAUUUAUAUAUUAGUGAUGACAAGAAGGAUGUGGUCACG	33.3	7.13	–	–

Sequence	apparent Kd [1] [nM]	apparent Kd [2] [nM]	apparent Kd [3] [nM]	apparent Kd [4] [nM]
AGCAUGCAGUAGGAUAUCGAUCCGCAAUAUGAACGAGAAGGACUGACAUGAGGAUCACCCAUGUGCGUCCUAGG	–	–	16.5	19.7
AAGAGACAUCAGAAGGGAGCCCGAAAGCGCAGCUCAGGAUAUGAGAUCUUAUGUAGUACGACAUGAGGAUCACCCAUGUCCGCG	74.3	10.2	–	–
AUCAGCUCGUCAGGAUAUACGUCACUGCGUCAGCAGGGUGGUAAGAUCACAUGAGGAUCACCCAUGUAGAAGGGACGAGCUGAU	–	–	23	404
UCUGGUCGAGGAUAUGCAUUCGUGCUUCGGCACGUAAGGUCACAUGAGGAUCACCCAUGUAGAAGGCGACCAGA	–	–	19.6	35.9
AAAACAUGAGGAUCACCCAUGUAAAGAUCGGUCGAUCAAGGUGAGGAUAUACAAUAAUUGAUGGAGUAGAAGGCACUGGGUUGA	227	127	–	–
GCGGUUACGGUUGGCACUUAGCGAGAGGAUAUGGUAAGCUGGACAUGAGGAUCACCCAUGUACUAUCAGAAGGCUCGAGCACGC	7.94	9.15	–	–
UGUUGAUAGCAGAAGGACAUGAGGAUCACCCAUGUACGGAUACAAAUAUAUGUAGGAUAUGCUAUUGACUAAGAGUGAGCGUUC	–	–	5.78	7.87
CCAGGCAGUGUGAGGAUAUCGUGGUCCUUGGAUCACGAGAAGGCACAUGAGGAUCACCCAUGUGAAUAGCUUGG	–	–	22.2	87.3
GUGACGAAUGUAGGAUAUGCUGAGGAAUACUCAGCAGAAGGACAUGAGGAUCACCCAUGUAAUCCUAAUAAUAAAUAACGUCAC	–	–	13	18.3
AUAAACGCAGGAUAUACAUGAGGAUCACCCAUGUCCGCGCUUGUUGCGGGCACCUGAUGUAGAAGGGCGGGCGC	–	–	214	184
UUUUCGUGAGGAUAUCAGUAGUAAAUAAAUAAAAUUACUACUGAGAAGGCACAUGAGGAUCACCCAUGUUCCUU	–	–	12.7	22.9
UGGUACAUGGGAGGAUAUGGGUUGAUAACAUGAGGAUCACCCAUGUUAAAUAAGCCGAGAGGCUACUAGAAGGCUCAUGUACCU	327	10.4	–	–
GAUAGGACAGAGAAGGUACGUGCUAGAGAUACUAGCAAAAUUACCUCACAUGAGGAUCACCCAUGUAAGGAUAUCUGUCCUAUC	–	–	4.82	5.54
GUGCAUACGUGAGGAUAUGUAUUAGCUCGUGGUACAGAAGGCAUGUCUGAUGACAUGAGGAUCACCCAUGUUGGCACAGUGCGC	48.2	27.6	–	–
CUCUUGGCAGGAUAUGCUCUCUUAGACAUGAGGAUCACCCAUGUGUUCAUUCUUUCUUUUGCAGAAGGGCCUUAAC	–	–	87.1	82.8
UGUAUUAAUGGAGGAUAUCGAUAUCAAACAUGAGGAUCACCCAUGUUGAGGAUCACCCAUGUCCAUGAGAAGGCUGGCGUACGU	45.4	40.9	–	–
CAUGUCCUCACAGGAUAUGCAAUGUAUUUCAUUGCAGAAGGGUGAACACAUGAGGAUCACCCAUGUGGACAUGAUAUAUUUAAG	529	63.4	–	–
AAAAAAAAUGUGUAGGAUAUCAGUAAAAAUACAUGAGGAUCACCCAUGUUCAAAAAAAAAAAAACUGAGAAGGACACGGAUGGUCC	120	55.9	–	–
UCAUUGUCAGGAUAUCUUAAUAACGGUUCACUGUUUUAUUUGGAGAAGGGACAUGAGGAUCACCCAUGUUCCUG	–	–	18.3	20.8
CGCAAGUAUACAUGAGGAUCACCCAUGUCAGAAAGGGUAAUCAGAAGGUACUAUUAGAGAUAGAGUAAGGAUAUGAAAUUUGUG	399	110	–	–
AGAAACUACGAGAAGGACAUGAGGAUCACCCAUGUUUCCACUUAGUGGUAUGUAGGAUAUCGUAGUUUCAGGAUCGUGAGAUCA	–	–	5.81	6.39
CCUCCCAAGUAAGGAUAUCGGCCAUAGUUAACUCGAGAAGGUACAUGAGGAUCACCCAUGUCGUCCCUACAGACUCCUCCCUCC	–	–	9.19	9.15
CGCAUGCGUAGUAUUAGUUGUUGACAGGAUAUGACAUGAGGAUCACCCAUGUGUAUUAAGAAGUGUCAGAAGGGUCUCGUUGCG	–	–	6.53	9.73
UCGGCGCGAGGAUAUGCGGCUGGUGCUUCGGGCCCUCGCGUACAUGAGGAUCACCCAUGUAGAAGGCGCGCCGC	–	–	32.2	38.6
AUCAUCUUAUCAGGAUAUGCGUGUCGACGAAAGUAGACAAUCUUGAUAACAUGAGGAUCACCCAUGUAGAAGGGAUGAGAUGAU	–	–	46.6	40.2
AUGGCGUGAGGAUAUGCGCAGGUUAACAUGAGGAUCACCCAUGUGGGCAUUGGUUUUCACGCAGAAGGUACGUUAA	–	–	14.5	15.2
CCUCUACAUGAGGAUCACCCAUGUGAGGAUAUGCGAGGCGCGCUCGAUGAGCACGCCGGUAGAAGGCAUGUGGU	–	–	23.8	51.6
